Assay results: ChEMBL document CHEMBL3045148, “nematicidal carboxylic acids and aldehydes from Melia azedarach fruits” (J Agric Food Chem, 2010)
Converted amounts (≈) assume the structure as drawn.

Experiments:
Meloidogyne incognita [1] = assay: Nematicidal activity against Meloidogyne incognita J2 (root-knot nematode) assessed as paralysis measured after 1 hr at 28 degC; assay type: functional, organism-based
How it was run: (§1)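 Freshly hatched (24 h) M. incognita J2 were taken from infested tomato roots. Each well held 25 J2 immersed in test solution, kept in the dark at 28 °C. Ethanol stocks were diluted in water with Tween-20 (final ethanol ≤1%, Tween-20 ≤0.3% v/v); water-soluble acids were made up in water. J2 were scored motile or paralyzed by inverted microscope and corrected for water-control paralysis (Schneider-Orelli). EC50 came from log-logistic regression; two experiments, six replicates each.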

Meloidogyne incognita [2] = assay: Nematicidal activity against Meloidogyne incognita J2 (root-knot nematode) assessed as paralysis measured after 1 day at 28 degC; assay type: functional, organism-based; settings: 24 h; how it was run: as §1
Meloidogyne incognita [3] = assay: Nematicidal activity against Meloidogyne incognita J2 (root-knot nematode) assessed as paralysis measured at 500 ug/mL by fumigant assay; assay type: functional
How it was run: (§2)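 Vapour-exposure microwell test with 24 h-old J2 from infested tomato roots, kept in the dark at 28 °C. Test solution went into one well and J2 in tap water into the four adjacent wells, with one dose per plate. Paralysis in the adjacent wells (120 J2 per replicate) was scored by microscope as motile or paralyzed and corrected for water-control paralysis (Schneider-Orelli). Two experiments, six replicates.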

Meloidogyne incognita [4] = assay: Nematicidal activity against Meloidogyne incognita J2 (root-knot nematode) assessed as paralysis measured after 1 day at 28 degC by fumigant assay; assay type: functional, organism-based; settings: 24 h; how it was run: as §2

Structure (SMILES) | EC50 (Meloidogyne incognita [1]) [µg/mL] | EC50 (Meloidogyne incognita [2]) [µg/mL] | Activity (Meloidogyne incognita [3]) [µg/mL] | EC50 (Meloidogyne incognita [4]) [µg/mL]
CC(=O)O [ACETIC ACID] | 64 (≈ 1070 µM) | 38.3 (≈ 638 µM) | – | –
O=Cc1ccc(CO)o1 [AES-103] | > 100 | 45.7 (≈ 362 µM) | – | –
CCCC(=O)O [BUTYRIC ACID] | 69.8 (≈ 792 µM) | 40.7 (≈ 462 µM) | >30 | –
CCCCCCCCCC(=O)O [DECANOIC ACID] | 354 (≈ 2050 µM) | 248 (≈ 1440 µM) | – | –
CCOP(=O)(SC(C)CC)N1CCSC1=O (stereo not given) [FOSTHIAZATE] | 3.3 (≈ 11.6 µM) | 0.4 (≈ 1.41 µM) | – | –
O=Cc1ccco1 [FURFURAL] | 11.4 (≈ 119 µM) | 8.5 (≈ 88.5 µM) | – | 24.1 (≈ 251 µM)
OCc1ccco1 [FURFURYL ALCOHOL] | > 100 | 41.2 (≈ 420 µM) | – | –
CCCCCC(=O)O [HEXANOATE] | 88.7 (≈ 764 µM) | 41.1 (≈ 354 µM) | – | –
CCCCCCCCCCCCCCCC(=O)O [PALMITIC ACID] | > 500 | > 500 | – | –
